The source of these data is ChEMBL document CHEMBL3085657, “Preparation and in vitro photodynamic activities of folate-conjugated distyryl boron dipyrromethene based photosensitizers” (J Med Chem, 2013).

Data set [1] deals with KB. The experiment in a line: Photocytotoxicity against human KB cells overexpressing folate receptor assessed as cell viability incubated for 24 hrs followed by halogen light illumination measured after 20 mins by MTT assay. The class given is functional, cell-based. The essentials:
(§1)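 Cells seeded at about 1 × 10^4 (KB) or 2 × 10^4 (MCF-7) per well, grown overnight, then exposed to serial dilutions in folic acid free RPMI 1640. Dilutions came from 1.6 mM DMF stocks taken to 80 μM with aqueous Tween 80. After PBS rinse and fresh medium, cells were illuminated (halogen lamp, λ > 610 nm, 40 mW cm−2, 20 min, 48 J cm−2) and kept overnight at 37 °C. Read by MTT (3 h) with SDS/isopropanol solubilisation and A540. Viability is relative to wells without compound; three experiments in quadruplicate, mean ± SEM.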
Background: Tetrazolium dyes change colour on reduction, which living cells bring about.

For data set [2], the system named is MCF7. The experiment in a line: Selectivity ratio of IC50 for human MCF7 cells expressing low level of folate receptor to IC50 for human KB cells overexpressing folate receptor. The class given is functional. The essentials:
as §1

The test system of data set [3] is MCF7. Description: Photocytotoxicity against human MCF7 cells expressing low level of folate receptor assessed as cell viability incubated for 24 hrs followed by halogen light illumination measured after 20 mins by MTT assay. The class given is functional, cell-based. A digest of the protocol:
as §1

The nature of data set [4]: Cellular uptake in endoplasmic reticulum of human KB cells overexpressing folate receptor at 1 uM after 24 hrs by ER-tracker green based-confocal microscopic analysis. The class given is ADME, cell-based. A digest of the protocol: (§2)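 KB cells (about 1 × 10^5 on coverslips, overnight at 37 °C, 5% CO2) given conjugate at 1 μM in folic acid free medium for 24 h. Then 15 min with Lyso-Tracker Green DND 26 (4.0 μM in medium), Mito-Tracker Green FM (0.2 μM in medium) or ER-Tracker Green (1.0 μM in PBS). PBS rinse; confocal imaging with 488 nm argon and 633 nm He-Ne lasers.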

The subject of data set [5] is KB. Description: Cytotoxicity against human KB cells overexpressing folate receptor assessed as cell viability at 80 uM after 24 hrs by MTT assay in absence of halogen light. The class given is cell-based.
For data set [6], the system named is KB. The experiment in a line: Cellular uptake in human KB cells overexpressing folate receptor at 1 uM after 24 hrs by bright field microscopy-based fluorescence assay. The class given is ADME, cell-based. A digest of the protocol:
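About 2 × 10^5 KB cells grown overnight on coverslips, then exposed to conjugate (1.0 μM) in folic acid free medium for 24 h at 37 °C. PBS rinse; confocal imaging with 633 nm He-Ne excitation and emission collected at 650−750 nm. Mean intracellular fluorescence taken over 50 cells per sample, reported as mean ± SD.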

Data set [7] concerns MCF7. Description: Cytotoxicity against human MCF7 cells expressing low level of folate receptor assessed as cell viability at 80 uM after 24 hrs by MTT assay in absence of halogen light. The class given is cell-based. The note with it: mcf7, 24 h.
The nature of data set [8]: Induction of singlet oxygen formation in DMF assessed as photodegradation of DPBF at 4 uM. The class given is physicochemical. The essentials: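 Singlet oxygen generation measured in DMF with 1,3-diphenylisobenzofuran as scavenger. Scavenger photodegradation followed as the fall in absorbance at 415 nm over time, with ZnPc as the reference.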
Data set [9] can be described thus: Cellular uptake in lysosome of human KB cells overexpressing folate receptor at 1 uM after 24 hrs by lyso-tracker DND 26-based confocal microscopic analysis. The class given is ADME, cell-based. A digest of the protocol:
as §2

The nature of data set [10]: Ratio of cellular uptake in human KB cells to human MCF7 cells at 5 uM after 24 hrs. The class given is ADME, cell-based. The note with it: mcf7, 24 h. A digest of the protocol: (§3)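 KB or MCF-7 cells (about 2 × 10^5 on coverslips, overnight at 37 °C, 5% CO2) incubated 24 h with 5.0 μM conjugate in folic acid free medium. PBS rinse; inverted microscope with 630 nm excitation, emission collected above 660 nm. Mean intracellular fluorescence from 24 cells per sample (mean ± SD), compared between the two lines.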

Data set [11] deals with KB. The experiment in a line: Photocytotoxicity against human KB cells overexpressing folate receptor assessed as cell viability at IC50 incubated for 24 hrs followed by halogen light illumination measured after 20 mins by MTT assay in presence of free folic acid. The class given is functional.
In data set [12] the test system is KB. The experiment in a line: Cellular uptake in human KB cells overexpressing folate receptor at 5 uM after 24 hrs by bright field microscopy-based fluorescence assay. The class given is ADME, cell-based. A digest of the protocol:
as §3

Data set [13] deals with MCF7. Description: Cellular uptake in human MCF7 cells expressing low level of folate receptor at 5 uM after 24 hrs by bright field microscopy-based fluorescence assay. The class given is ADME, cell-based. The note with it: mcf7, 24 h. The essentials: as §3
The nature of data set [14]: Cellular uptake in mitochondria of human KB cells overexpressing folate receptor at 1 uM after 24 hrs by mito-tracker green FM-based confocal microscopic analysis. The class given is ADME. The essentials: as §2

SMILES strings stand for the structures.

With `C#CCOCCOCCOCCOc1ccc(C2=C3C(C)=C(I)C(/C=C/c4ccc(OCCOCCOCCOC)cc4)=[N+]3[B-](F)(F)n3c(/C=C/c4ccc(OCCOCCOCCOC)cc4)c(I)c(C)c32)cc1`, the IC50 in the data set on KB [1] turned out to be 20 nM; in the data set with MCF7 [3], 60 nM. Besides, in the data set with MCF7 [2], the “Ratio IC50” value worked out at 3.

Take `COCCOCCOCCOc1ccc(/C=C/C2=[N+]3C(=C(c4ccc(OCCOCCOCCOCc5cn(CCOCCOCCNC(=O)CC[C@H](NC(=O)c6ccc(NCc7cnc8nc(N)[nH]c(=O)c8n7)cc6)C(=O)O)nn5)cc4)c4c(C)c(I)c(/C=C/c5ccc(OCCOCCOCCOC)cc5)n4[B-]3(F)F)C(C)=C2I)cc1`: the Drug uptake result (in data set [4]; in the data set with KB [6]; in data set [9]) was “Active” each time. Besides, the Activity entry in the data set with KB [5] is recorded as “Non-toxic”; with MCF7 [7], “Non-toxic”; in data set [8], “Active”. In addition, the values for the IC50 in the data set on KB [1] and in the data set on MCF7 [3] were 180 nM and 1000 nM, respectively. The “Ratio IC50” value in the data set with MCF7 [2] stood at 6.

For `Nc1nc(=O)c2nc(CNc3ccc(C(=O)N[C@@H](CCC(=O)O)C(=O)O)cc3)cnc2[nH]1` [FOLIC ACID], the IC50 in the data set with KB [1] stood at 500 nM.

On to `COCCOCCOCCOc1ccc(/C=C/C2=[N+]3C(=C(c4ccc(OCc5cn(CCOCCOCCNC(=O)CC[C@H](NC(=O)c6ccc(NCc7cnc8nc(N)[nH]c(=O)c8n7)cc6)C(=O)O)nn5)cc4)c4c(C)c(I)c(/C=C/c5ccc(OCCOCCOCCOC)cc5)n4[B-]3(F)F)C(C)=C2I)cc1`, for which the Drug uptake entry in [4] was “Active”; in the data set on KB [6], “Active”; in the data set on KB [12] it was “Active”; with MCF7 [13], “Not Active”; in data set [14], “Not Active”; in data set [9] it was “Active”. Moreover, the Ratio in data set [10] is 5. Besides, the Activity entry is “Non-toxic” in the data set on KB [5], 94% in the data set on KB [11], “Non-toxic” in the data set with MCF7 [7] and “Active” in data set [8]. Further, the IC50 was found to be 60 nM in the data set with KB [1] and 2560 nM in the data set on MCF7 [3]. Further, in the data set on MCF7 [2], the “Ratio IC50” value came out at 43.

By IC50 is commonly meant the point on the concentration scale where inhibition reaches its midpoint.
